Assay results taken from ChEMBL document CHEMBL2401703, “Synthesis of pyrazolo[1,5-a][1,3,5]triazine derivatives as inhibitors of thymidine phosphorylase” (Eur J Med Chem, 2013).
Calls of active or inactive are those of the source. The calls are words filed in the database; no cut-off is given here.

How the values were obtained:
[1] = biological target: Thymidine phosphorylase (Escherichia coli K-12) (UniProt P07650); assay: Inhibition of recombinant Escherichia coli thymidine phosphorylase using thymidine as substrate at 50 uM by UV-spectrophotometric analysis relative to control
Thymidine phosphorylase (Escherichia coli K-12), sequence (P07650 whole entry, looked up): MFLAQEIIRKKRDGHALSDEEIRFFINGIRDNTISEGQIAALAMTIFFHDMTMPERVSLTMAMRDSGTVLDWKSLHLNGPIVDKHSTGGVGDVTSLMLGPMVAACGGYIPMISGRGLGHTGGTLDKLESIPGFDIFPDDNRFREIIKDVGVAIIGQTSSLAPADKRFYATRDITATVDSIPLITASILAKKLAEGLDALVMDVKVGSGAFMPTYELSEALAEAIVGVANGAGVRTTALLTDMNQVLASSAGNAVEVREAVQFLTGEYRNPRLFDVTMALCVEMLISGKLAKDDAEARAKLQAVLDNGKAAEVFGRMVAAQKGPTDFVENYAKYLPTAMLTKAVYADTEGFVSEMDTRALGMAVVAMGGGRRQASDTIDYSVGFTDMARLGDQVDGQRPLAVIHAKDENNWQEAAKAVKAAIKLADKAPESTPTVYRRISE
Outline: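 TP (1.5 U/ml stock in pH 7.0 phosphate buffer) mixed with compound in DMSO (DMSO alone as blank) and thymidine (5 mM stock, 200 µl into 1 ml total) in pH 7.4 phosphate buffer. Absorbance decrease at 290 nm read at 4, 8, 12, 16 and 20 min. Velocity taken from the slope of a linear fit. Percent inhibition calculated versus the blank.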

Thymidine phosphorylase = Thymidine phosphorylase (Escherichia coli K-12, UniProt P07650); assay: Inhibition of recombinant Escherichia coli thymidine phosphorylase using thymidine as substrate by UV-spectrophotometric analysis
Thymidine phosphorylase, sequence (P07650 whole entry): as the sequence (P07650 whole entry, looked up) above

[2] = biological target: Thymidine phosphorylase (Escherichia coli K-12) (UniProt P07650); assay: Ratio of 7-deazaxanthine IC50 to compound IC50 for recombinant Escherichia coli thymidine phosphorylase
[3] = biological target: Thymidine phosphorylase (Escherichia coli K-12) (UniProt P07650); assay: Non-competitive inhibition of recombinant Escherichia coli thymidine phosphorylase using thymidine as substrate at 0.01 to 0.2 uM by Lineweaver-burk plot analysis

For `O=c1[nH]c(=O)n2nc(-c3ccc(Cl)cc3)cc2[nH]1`, the inhibition [1] was < 50%.

`CCOc1ccc(-c2cnn3c(=O)[nH]c(=S)[nH]c23)cc1` was tested, and the IC50 (Thymidine phosphorylase) was 15.5 µM.

In the case of `O=c1[nH]c(=O)n2nc(-c3ccc(F)cc3)cc2[nH]1`, the inhibition [1] is reported as < 50%.

`CC(C)(C)c1ccc(-c2cnn3c(=O)[nH]c(=S)[nH]c23)cc1` gave an inhibition [1] of 50% and an IC50 (Thymidine phosphorylase) of 5.6 µM.

Compound `Cc1ccc(-c2cc3[nH]c(=S)[nH]c(=O)n3n2)cc1` has an inhibition [1] of 50% and an IC50 (Thymidine phosphorylase) of 19.3 µM.

With `CC(C)(C)c1ccc(-c2cc3[nH]c(=O)[nH]c(=O)n3n2)cc1` the inhibition [1] was < 50%.

In the case of `O=c1[nH]c(=S)[nH]c2c(-c3ccc([N+](=O)[O-])cc3)cnn12`, the IC50 (Thymidine phosphorylase) is reported as 0.58 µM.

With `O=c1[nH]c(=O)n2nccc2[nH]1` the inhibition [1] was < 50%.

`O=c1[nH]c(=O)n2ncc(-c3ccc(C(F)(F)F)cc3)c2[nH]1` was tested, and the inhibition [1] was < 50%.

In the case of `O=c1[nH]c(=O)n2ncc(-c3ccc(Br)cc3)c2[nH]1`, the inhibition [1] is reported as < 50%.

`O=c1[nH]c(=S)[nH]c2cc(-c3ccc(Br)cc3)nn12` showed an inhibition [1] of 50% and an IC50 (Thymidine phosphorylase) of 34.9 µM.

With `O=c1[nH]c(=S)[nH]c2c(I)cnn12` the inhibition [1] was 50% and the IC50 (Thymidine phosphorylase) was 20.8 µM.

In the case of `O=c1[nH]c(=O)n2nc(-c3ccc(C(F)(F)F)cc3)cc2[nH]1`, the inhibition [1] is reported as < 50%.

With `Cc1cnn2c(=O)[nH]c(=O)[nH]c12` the inhibition [1] was < 50%.

For `O=c1[nH]c(=O)n2ncc(Cl)c2[nH]1`, the inhibition [1] was < 50%.

With `CC(C)(C)c1ccc(-c2cc3[nH]c(=S)[nH]c(=O)n3n2)cc1` the inhibition [1] was 50% and the IC50 (Thymidine phosphorylase) was 6.6 µM.

With `CC(C)(C)c1cc2[nH]c(=O)[nH]c(=O)n2n1` the inhibition [1] was < 50%.

In the case of `Cc1cnn2c(=O)[nH]c(=S)[nH]c12`, the inhibition [1] is reported as < 50% and the IC50 (Thymidine phosphorylase) is reported as 87.3 µM.

`O=c1[nH]c(=S)[nH]c2cc(-c3ccc(F)cc3)nn12` gave an inhibition [1] of 50% and an IC50 (Thymidine phosphorylase) of 41.7 µM.

`O=c1[nH]c(=S)[nH]c2ccnn12` was tested, and the inhibition [1] was < 50% and the IC50 (Thymidine phosphorylase) was 68.2 µM.

`O=c1[nH]c(=S)[nH]c2c(-c3ccc(S(F)(F)(F)(F)F)cc3)cnn12` was tested, and the Ratio IC50 [2] was 800, the inhibition [3] was “Active” and the IC50 (Thymidine phosphorylase) was 0.04 µM.

In the case of `Cc1cc2[nH]c(=S)[nH]c(=O)n2n1`, the inhibition [1] is reported as < 50% and the IC50 (Thymidine phosphorylase) is reported as 79.4 µM.

`O=c1[nH]c(=S)[nH]c2cc(C(F)(F)F)nn12` showed an inhibition [1] of 50% and an IC50 (Thymidine phosphorylase) of 32.6 µM.

Compound `COc1ccc(-c2cc3[nH]c(=S)[nH]c(=O)n3n2)cc1` has an inhibition [1] of 50% and an IC50 (Thymidine phosphorylase) of 28.4 µM.

With `O=c1[nH]c(=O)n2nc(-c3ccc(Br)cc3)cc2[nH]1` the inhibition [1] was < 50%.

In the case of `CC(C)(C)c1ccc(-c2cnn3c(=O)[nH]c(=O)[nH]c23)cc1`, the inhibition [1] is reported as < 50%.

With `Cc1ccc(-c2cnn3c(=O)[nH]c(=O)[nH]c23)cc1` the inhibition [1] was < 50%.

`COc1ccc(-c2cnn3c(=O)[nH]c(=O)[nH]c23)cc1` was tested, and the inhibition [1] was < 50%.

With `O=c1[nH]c(=O)n2ncc(Br)c2[nH]1` the inhibition [1] was < 50%.

`Cc1ccc(-c2cnn3c(=O)[nH]c(=S)[nH]c23)cc1` gave an inhibition [1] of 50% and an IC50 (Thymidine phosphorylase) of 1.7 µM.

`O=c1[nH]c(=O)n2ncc(-c3ccc(F)cc3)c2[nH]1` was tested, and the inhibition [1] was < 50%.

`COc1ccc(-c2cnn3c(=O)[nH]c(=S)[nH]c23)cc1` was tested, and the inhibition [1] was 50% and the IC50 (Thymidine phosphorylase) was 39.7 µM.

`O=c1[nH]c(=S)[nH]c2c(Cl)cnn12` gave an inhibition [1] of 50% and an IC50 (Thymidine phosphorylase) of 27.6 µM.

In the case of `O=c1[nH]c(=O)n2ncc(-c3ccc(Cl)cc3)c2[nH]1`, the inhibition [1] is reported as < 50%.

In the case of `O=c1[nH]c(=S)[nH]c2c(-c3ccc(Br)cc3)cnn12`, the inhibition [1] is reported as 50% and the IC50 (Thymidine phosphorylase) is reported as 0.63 µM.

In the case of `Cc1cc2[nH]c(=O)[nH]c(=O)n2n1`, the inhibition [1] is reported as < 50%.

For `O=c1[nH]c(=O)n2nc(-c3ccccc3)cc2[nH]1`, the inhibition [1] was < 50%.

Work on `O=c1[nH]c(=S)[nH]c2c(-c3ccccc3)cnn12` yielded an inhibition [1] of 50% and an IC50 (Thymidine phosphorylase) of 26.3 µM.

With `O=c1[nH]c(=O)n2ncc(I)c2[nH]1` the inhibition [1] was < 50%.

`COc1ccc(-c2cc3[nH]c(=O)[nH]c(=O)n3n2)cc1` was tested, and the inhibition [1] was < 50%.

For `O=c1[nH]c(=S)[nH]c2cc(-c3ccc(C(F)(F)F)cc3)nn12`, the inhibition [1] was 50% and the IC50 (Thymidine phosphorylase) was 9.9 µM.

`Cc1ccc(-c2cc3[nH]c(=O)[nH]c(=O)n3n2)cc1` was tested, and the inhibition [1] was < 50%.

With `CC(C)(C)c1cc2[nH]c(=S)[nH]c(=O)n2n1` the inhibition [1] was 50% and the IC50 (Thymidine phosphorylase) was 29.1 µM.

Work on `O=c1[nH]c(=S)[nH]c2c(-c3ccc(F)cc3)cnn12` yielded an inhibition [1] of 50% and an IC50 (Thymidine phosphorylase) of 10.5 µM.

With `O=c1[nH]c(=O)n2ncc(-c3ccccc3)c2[nH]1` the inhibition [1] was < 50%.

For `O=c1[nH]c(=S)[nH]c2cc(-c3ccc(Cl)cc3)nn12`, the inhibition [1] was 50% and the IC50 (Thymidine phosphorylase) was 33.5 µM.

For `O=c1[nH]c(=O)n2nc(C(F)(F)F)cc2[nH]1`, the inhibition [1] was < 50%.

`O=c1[nH]c(=S)[nH]c2c(-c3ccc(I)cc3)cnn12` was tested, and the Ratio IC50 [2] was 150 and the IC50 (Thymidine phosphorylase) was 0.21 µM.

For `O=c1[nH]c(=S)[nH]c2c(Br)cnn12`, the inhibition [1] was 50% and the IC50 (Thymidine phosphorylase) was 44.4 µM.

For `O=c1[nH]c(=S)[nH]c2c(-c3ccc(Cl)cc3)cnn12`, the inhibition [1] was 50% and the IC50 (Thymidine phosphorylase) was 0.54 µM.

`O=c1[nH]c(=S)[nH]c2c(-c3ccc(C(F)(F)F)cc3)cnn12` was tested, and the inhibition [1] was 50% and the IC50 (Thymidine phosphorylase) was 0.24 µM.
